Here are results for eleven compounds from PubChem BioAssay AID504859 (Broad Institute, 2011).

Molecules are shown by their SMILES. Calls of active or inactive are those of the source.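 Rule for the calls: active = tumorsphere count inhibition of at least 15% in the mean or in any single replicate; inactive = the rest.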

In this test the test system is SUM159 tumorsphere formation, imaging, 9 days. As to the kind of experiment: tumorsphere growth blockade in breast cancer cells – imaging, SUM159, single point, dry powder, set 2, orthogonal assay for breast cancer stem cell project, confirmation (AID 504859). The settings on record: at 20 µM; active compounds read high. A digest of the protocol: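 Material: SUM159 breast cancer cells forming tumorspheres | Amount: 1000 cells per well | Schedule: Culture incubation at 37 °C under 5% CO2 | Technique: 2x transmitted-light imaging, 9 sites | Format: Low-attachment multiwell plate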
A word on the inhibition: it is the relative decrease from the control value, in per cent. For the compound `COc1ccc(/C=C/C(=O)NC2=NCCS2)c(OC)c1`, the inhibition was 3.49% (inactive).

Turning to `Cc1csc(NC(=O)c2ccc(COc3cccc(Cl)c3)o2)n1`, the inhibition was 5.07% (inactive). Then `Cc1csc(NC(=O)c2ccc(COc3ccccc3F)o2)n1`, with 1.67% (inactive). Then `CC(C)c1ccc(/C=C/C(=O)NC2=NCCS2)cc1`, with 15.4%; and `O=C(/C=C/c1ccc(Cl)c(Cl)c1)NC1=NCCS1`, with 2.48% (inactive). Regarding `CCc1ccc(/C=C/C(=O)NC2=NCCS2)cc1`, the inhibition is 0.128% (inactive). For `O=C(NC1CCCC1)c1ccc(COc2ccccc2)o1`, the inhibition was 11% (inactive). With `O=C(/C=C/c1ccc(-c2ccccc2)cc1)NC1=NCCS1`, the inhibition is 20.5%. In the case of `Cc1csc(NC(=O)c2ccc(COc3cccc(OC(F)(F)F)c3)o2)n1`, the inhibition is -1.1% (inactive). Then `Cc1ccc(/C=C/C(=O)NC2=NCCS2)cc1`, with -19.9% (inactive); and `Cc1csc(NC(=O)c2ccc(COc3ccccc3)o2)n1`, with 19.1%.
